How the values were obtained:
[1] = Volume of distribution at steady state in ICR mouse at 15 mg/kg, iv by LC-MS/MS analysis; assay type: ADME, organism-based; parameters: dose 15 mg/kg, route intravenous; details: in vivo, read-out: Vdss
How it was run: (§1)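 Tail-vein injection in male ICR mice (5–6 weeks), vehicle 10% DMSO in PEG300. Serial terminal sampling of 3–4 mice per time point, with posterior vena cava blood. Plasma was acetonitrile-precipitated and measured by LC-MS/MS. Noncompartmental analysis of mean data: t1/2 = ln2/λz, CL = dose/AUC_inf, Vd_ss = CL × MRT_inf; n = 3/dose group.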

[2] = Volume of distribution at steady state in ICR mouse at 5 mg/kg, iv by LC-MS/MS analysis; assay type: ADME, organism-based; parameters: dose 5 mg/kg, route intravenous; details: in vivo, read-out: Vdss; how it was run: as §1
[3] = AUC (infinity) in ICR mouse at 1 mg/kg, iv by LC-MS/MS analysis; assay type: ADME, organism-based; parameters: time infinity, dose 1 mg/kg, route intravenous; details: plasma
How it was run: (§2)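 Male ICR mice (5–6 weeks, 20–25 g), single doses of 1, 5 or 15 mg/kg in 10% DMSO/PEG300, given iv by tail vein, ip, or orally by gavage. Three to four mice per time point, euthanized under isoflurane, blood drawn from posterior vena cava. Plasma protein precipitated with acetonitrile containing internal standard, then LC-MS/MS (MRM m/z 388.2→192). Noncompartmental analysis of mean concentration-time data, AUCinf by trapezoidal rule with extrapolation, CL = dose/AUCinf, Cmax read from the curve. F = (AUCnon-iv × dose iv)/(AUCiv × dose non-iv). n = 3 per dose group.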

[4] = Drug metabolism in mouse liver microsomes assessed as (3-(1H-indol-2-yl)phenyl)(3,4,5-trimethoxyphenyl)methanol formation at 0.5 uM after 2 hrs by LC-MS/MS analysis in presence of 3 mM NADPH; assay type: ADME
How it was run: (§3)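 Pooled liver microsomes (1 mg/ml protein) incubated with 0.5 µM substrate and 3 mM NADPH in 65 mM potassium phosphate, pH 7.4, 1% methanol, at 37°C for 2 h. Stopped with ice-cold acetonitrile containing internal standard, centrifuged. Supernatant analysed by LC-MS/MS on a C18 column, 15-min gradient, with product ion scans for metabolite identification.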

[5] = AUC (infinity) in ICR mouse at 1 mg/kg, po via gavage by LC-MS/MS analysis; assay type: ADME, organism-based; parameters: time infinity, dose 1 mg/kg, route oral; details: plasma; how it was run: as §2
[6] = Terminal half life in ICR mouse at 5 mg/kg, po via gavage by LC-MS/MS analysis; assay type: ADME, organism-based; parameters: dose 5 mg/kg, route oral; details: in vivo, read-out: beta t1/2 (converted)
How it was run: (§4)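 Male ICR mice (20–25 g) given the compound intraperitoneally or by gavage in 10% DMSO/PEG300. Three to four mice were sacrificed per time point and plasma collected from the vena cava. Plasma was precipitated with acetonitrile containing internal standard and analysed by LC-MS/MS. Noncompartmental analysis of mean concentration-time data: terminal t1/2 = ln2/λz; Tmax by inspection; n = 3/dose group.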

[7] = Cmax in ICR mouse at 5 mg/kg, ip by LC-MS/MS analysis; assay type: ADME, organism-based; parameters: dose 5 mg/kg, route intraperitoneal; details: in vivo; how it was run: as §2
[8] = Retention time of the compound at 0.5 uM by LC-MS/MS analysis; assay type: physicochemical
How it was run: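 After a 2 h incubation at 37°C with liver microsomes (1 mg/ml protein, 3 mM NADPH, 0.5 μM substrate, pH 7.4 phosphate buffer), samples were quenched with acetonitrile and centrifuged. Supernatant separated on a C18 column (15 min run, linear gradient 100% A to 100% B over 7 min) with LC-MS/MS ion trap detection.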

[9] = Tmax in ICR mouse at 5 mg/kg, po by LC-MS/MS analysis; assay type: ADME, organism-based; parameters: dose 5 mg/kg, route oral; details: in vivo
How it was run: (§5)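 Male ICR mice (5–6 weeks, 20–25 g) dosed by gavage in 10% DMSO in PEG300. Three to four mice per time point were euthanized under isoflurane and blood taken from the posterior vena cava. Plasma was acetonitrile-precipitated and analysed by LC-MS/MS (MRM m/z 388.2→192). Tmax read by visual inspection. F = (AUC_oral × dose_iv)/(AUC_iv × dose_oral), with AUC_inf by trapezoidal rule; n = 3/dose group.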

[10] = AUC (infinity) in ICR mouse at 15 mg/kg, ip by LC-MS/MS analysis; assay type: ADME, organism-based; parameters: time infinity, dose 15 mg/kg, route intraperitoneal; details: plasma; how it was run: as §2
[11] = Drug metabolism in monkey liver microsomes assessed as (3-(1H-indol-2-yl)phenyl)(3,4,5-trimethoxyphenyl)methanol formation at 0.5 uM after 2 hrs by LC-MS/MS analysis in presence of 3 mM NADPH; assay type: ADME, Macaca mulatta; details: rhesus monkey; how it was run: as §3
[12] = AUC (infinity) in ICR mouse at 5 mg/kg, po via gavage by LC-MS/MS analysis; assay type: ADME, organism-based; parameters: time infinity, dose 5 mg/kg, route oral; details: plasma; how it was run: as §2
[13] = Mean residence time (infinity) in ICR mouse at 1 mg/kg, po via gavage by LC-MS/MS analysis; assay type: ADME, organism-based; parameters: dose 1 mg/kg, route oral; details: in vivo; how it was run: as §2
[14] = Cmax in ICR mouse at 5 mg/kg, po via gavage by LC-MS/MS analysis; assay type: ADME, organism-based; parameters: dose 5 mg/kg, route oral; details: in vivo; how it was run: as §2
[15] = Antitumor activity against human PC3 cells xenografted in nu/nu mouse assessed as decrease in tumor growth at 10 mg/kg, ip 2 days per week for weeks; assay type: functional; details: PC-3, ip, 48 h, route intraperitoneal
[16] = Metabolic stability in mouse liver microsomes assessed as half life during phase 1 and 2 at 0.5 uM by LC-MS/MS analysis in presence of 3 mM NADPH and […] UDPGA; assay type: ADME; details: read-out: alphat1/2
[17] = Clearance in ICR mouse at 15 mg/kg, iv by LC-MS/MS analysis; assay type: ADME, organism-based; parameters: dose 15 mg/kg, route intravenous; details: in vivo; how it was run: as §2
[18] = Mean residence time (infinity) in ICR mouse at 15 mg/kg, ip by LC-MS/MS analysis; assay type: ADME, organism-based; parameters: dose 15 mg/kg, route intraperitoneal; details: in vivo; how it was run: as §2
[19] = Terminal half life in ICR mouse at 15 mg/kg, iv by LC-MS/MS analysis; assay type: ADME, organism-based; parameters: dose 15 mg/kg, route intravenous; details: in vivo, read-out: beta t1/2 (converted); how it was run: as §1
[20] = Bioavailability in ICR mouse at 1 mg/kg, ip by LC-MS/MS analysis; assay type: ADME, organism-based; details: in vivo; how it was run: as §2
[21] = Terminal half life in ICR mouse at 5 mg/kg, iv by LC-MS/MS analysis; assay type: ADME, organism-based; parameters: dose 5 mg/kg, route intravenous; details: in vivo, read-out: beta t1/2 (converted); how it was run: as §1
[22] = Tmax in ICR mouse at 15 mg/kg, po by LC-MS/MS analysis; assay type: ADME, organism-based; parameters: dose 15 mg/kg, route oral; details: in vivo; how it was run: as §5
[23] = Cmax in ICR mouse at 5 mg/kg, iv by LC-MS/MS analysis; assay type: ADME, organism-based; parameters: dose 5 mg/kg, route intravenous; details: in vivo; how it was run: as §2
[24] = Mean residence time (infinity) in ICR mouse at 5 mg/kg, ip by LC-MS/MS analysis; assay type: ADME, organism-based; parameters: dose 5 mg/kg, route intraperitoneal; details: in vivo; how it was run: as §2
[25] = AUC (infinity) in ICR mouse at 5 mg/kg, ip by LC-MS/MS analysis; assay type: ADME, organism-based; parameters: time infinity, dose 5 mg/kg, route intraperitoneal; details: plasma; how it was run: as §2
Liver microsome = experiment: Drug level in rat liver microsomes assessed as compound retention time treated with 0.5 uM I-387 after 2 hrs by LC-MS/MS analysis; assay type: ADME; how it was run: as §3
[26] = AUC (infinity) in ICR mouse at 5 mg/kg, iv by LC-MS/MS analysis; assay type: ADME, organism-based; parameters: time infinity, dose 5 mg/kg, route intravenous; details: plasma; how it was run: as §2
[27] = Terminal half life in ICR mouse at 15 mg/kg, po via gavage by LC-MS/MS analysis; assay type: ADME, organism-based; parameters: dose 15 mg/kg, route oral; details: in vivo, read-out: beta t1/2 (converted); how it was run: as §4
Liver = experiment: Drug level in mouse liver microsomes assessed as compound retention time treated with 0.5 uM I-387 after 2 hrs by LC-MS/MS analysis; assay type: ADME; how it was run: as §3
[28] = AUC (infinity) in ICR mouse at 15 mg/kg, iv by LC-MS/MS analysis; assay type: ADME, organism-based; parameters: time infinity, dose 15 mg/kg, route intravenous; details: plasma; how it was run: as §2
[29] = Tmax in ICR mouse at 1 mg/kg, ip by LC-MS/MS analysis; assay type: ADME, organism-based; parameters: dose 1 mg/kg, route intraperitoneal; details: in vivo; how it was run: as §4

COc1cc(C(=O)c2cccc(-c3cc4ccccc4[nH]3)c2)cc(OC)c1OC
Vd [1]: 9.8 L/kg | Vd [2]: 3.8 L/kg | AUC(0-inf) [3]: 617 ng·h/mL | Drug metabolism [4]: metabolite_detected | AUC(0-inf) [5]: 148 ng·h/mL | half-life [6]: 7.7 h | Cmax [7]: 1440 ng/mL | Retention_time [8]: 11.3 min | Tmax [9]: 0.5 h | AUC(0-inf) [10]: 12600 ng·h/mL | Drug metabolism [11]: metabolite_detected | AUC(0-inf) [12]: 517 ng·h/mL | MRT inf [13]: 9 h | Cmax [14]: 100 ng/mL | inhibition in vivo at 10 mg/kg [15]: 68% | half-life at 0.5 µM [16]: 0.65 h | clearance [17]: 19 mL/min/kg | MRT inf [18]: 7 h | half-life [19]: 8.9 h | bioavailability [20]: 65% | half-life [21]: 4.3 h | Tmax [22]: 0.5 h | Cmax [23]: 2860 ng/mL | MRT inf [24]: 5.5 h | AUC(0-inf) [25]: 3750 ng·h/mL | Retention_time (Liver microsome): 11.3 min | AUC(0-inf) [26]: 3950 ng·h/mL | half-life [27]: 7.9 h | Retention_time (Liver): 11.3 min | AUC(0-inf) [28]: 13400 ng·h/mL | Tmax [29]: 5 min

Reference: ChEMBL document CHEMBL3526142, “Biotransformation of a novel antimitotic agent, I-387, by mouse, rat, dog, monkey, and human liver microsomes and in vivo pharmacokinetics in mice” (Drug Metab Dispos, 2011)
